Measured values collected from several papers.
Protocols differ between the studies behind these lines.
Observed: parasite growth
Setting: promastigote

With `Oc1ccc(/C=C/c2cc(O)cc(O)c2)cc1` the IC50 was 97.9 µM (Leishmania amazonensis; MTT; 72 h).
With `CC(C)(C)CC(C)(C)Nc1c(-c2cccs2)nc2ncccn12` the IC50 was greater than 100 µM (Leishmania amazonensis; MTT; 72 h).
`COc1ccc(Sc2ccccc2)c(OC)c1OC` gave an IC50 of 14.3 µM (Leishmania braziliensis; MTT; 24 h).
For `CC(C)(C)CC(C)(C)Nc1c(-c2cccc([N+](=O)[O-])c2)nc2ncccn12`, the IC50 was greater than 100 µM (Leishmania amazonensis; MTT; 72 h).
`C=C1C[C@@]23CC[C@H]4[C@@](C)(CCC[C@@]4(C)C(=O)O)[C@@H]2CC[C@@H]1C3` gave an IC50 of 28 µg/mL (Leishmania amazonensis; 72 h).
`COc1ccc([S+]([O-])c2ccc(C)cc2)c(OC)c1OC` (stereo not drawn) gave an IC50 of 67.2 µM (Leishmania braziliensis; MTT; 24 h).
For `CCCCCCCCCCCCCCCCOP(=O)([O-])OCC[N+](C)(C)C`, the IC50 was 15.1 µM (Leishmania amazonensis; MTT; 72 h).
With `COc1ccc(S(=O)(=O)c2ccc(OC)c(OC)c2OC)cc1` the IC50 was 32 µM (Leishmania braziliensis; MTT; 24 h).
For `C=C1CC[C@@H]2[C@](C)(CCC[C@@]2(C)C(=O)O)[C@H]1CCc1ccoc1`, the IC50 was 35 µg/mL (Leishmania amazonensis; 72 h).
`COc1cc(O)c(CC=C(C)C)c(O)c1C(=O)/C=C/c1ccc(O)cc1` gave an IC50 of 47.2 µM (Leishmania amazonensis; MTT; 72 h).
For `C=C1CC[C@@H]2[C@](C)(CCC[C@@]2(C)C(=O)O)[C@H]1CC[C@H](C)CC(=O)O`, the IC50 was 70 µg/mL (Leishmania amazonensis; 72 h).
For `CC(C)(C)CC(C)(C)Nc1c(-c2ccccc2)nc2ncccn12`, the IC50 was 50.3 µM (Leishmania amazonensis; MTT; 72 h).
